From PubChem BioAssay
Arbovirus anti = antivirals against arbovirus infection, primary screen, cell-based, full library, 10K replicate subset | arbovirus infection cell-based antiviral screen | inhibition, % at 10 µM | 200,000 compounds, 0.37% hits; in the data active = inhibition above about 30%
Rad51 HR inh = human RAD51 strand exchange inhibitors, primary screen, biochemical, fluorescence | DNA repair protein RAD51 homolog 1 (Homo sapiens), Q06609 | hRad51 DNA strand exchange, fluorescence dequenching | inhibition, % at 10 µM | 200,000 compounds, 0.085% hits | AID 1385, 2008;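 active = inhibition above 40% at the single screening dose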
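System: hRad51 filaments on single-stranded DNA; reagent: Fluorescein- and BHQ1-tagged 47-mer duplex; compound dosing: one concentration, 10 µM final; timing: filaments 15 min 37 °C, then compound 30 min; measured by: fluorescein emission 520 nm, excitation 485 nm; benchmarks: per-plate controls and blanks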
Wee1 degr inh = Wee1 degradation inhibitors, primary screen, cell-based, HeLa, Wee1K328M-luciferase, luminescence; HeLa Luc-Wee1K328M stability; 100% = proteasome inhibitor MG132 effect; 220,000 compounds, 1.2% hits; reporter increase, % at 5 µM; Wee1-like protein kinase (Homo sapiens), P30291;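 active = activation above the mean of all tested compounds plus 3 SD, set per screening run, cut at about 8.8% in these data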;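 note: cells exposed to compound for 20 h before luminescence read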
Target sequence (P30291 whole entry K328M): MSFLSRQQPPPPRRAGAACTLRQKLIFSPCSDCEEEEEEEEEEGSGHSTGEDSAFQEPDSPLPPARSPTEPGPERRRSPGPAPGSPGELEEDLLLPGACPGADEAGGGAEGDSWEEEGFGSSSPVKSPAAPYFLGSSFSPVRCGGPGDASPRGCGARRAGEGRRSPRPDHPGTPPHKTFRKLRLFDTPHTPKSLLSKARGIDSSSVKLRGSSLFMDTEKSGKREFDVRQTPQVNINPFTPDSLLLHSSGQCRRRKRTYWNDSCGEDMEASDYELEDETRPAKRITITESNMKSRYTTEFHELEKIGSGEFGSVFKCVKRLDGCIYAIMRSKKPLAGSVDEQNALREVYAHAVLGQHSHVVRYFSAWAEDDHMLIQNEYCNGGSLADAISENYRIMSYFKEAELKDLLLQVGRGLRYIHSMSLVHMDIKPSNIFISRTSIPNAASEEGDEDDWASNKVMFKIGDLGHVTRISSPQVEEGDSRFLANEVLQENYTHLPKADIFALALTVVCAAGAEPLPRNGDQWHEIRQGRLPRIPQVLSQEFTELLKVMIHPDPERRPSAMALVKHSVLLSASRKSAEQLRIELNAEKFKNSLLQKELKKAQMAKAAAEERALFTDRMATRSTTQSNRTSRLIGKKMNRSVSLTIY
PKD1 kinase inh = inhibitors of human PKD1 kinase, biochemical, fluorescence polarization; Serine/threonine-protein kinase D1 (Homo sapiens), Q15139; PKD1 kinase fluorescence polarization assay; inhibition, % (test concentration not listed); 200,000 compounds, 0.056% hits; AID 797, 2007
L major viab = Leishmania major promastigote growth inhibition, primary screen; Leishmania major promastigotes, resazurin fluorescence viability; inhibition, % at 10 µM; 200,000 compounds, 9% hits;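 note: promastigotes grown with compound for 44 hours at 28 °C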
CHOP inhibitor = inhibitors of CHOP promoter induction, primary screen, cell-based, unfolded protein response, luciferase reporter. CHO-K1 CHOP-promoter luciferase, tunicamycin-induced, 15-18 h. inhibition, % at 10 µM. 220,000 compounds, 3.8% hits;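 active = compounds that reduced the stress-induced luciferase reporter signal by more than about 70% of percent inhibition, limit read from the data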
Each line names hits and unclear results; the compound was inactive in the other large screens. This is a sample that favours compounds with a hit; in the whole collection about 12% have one here. Cut-off read from the data, not from the text of the source, unless noted: active = inhibition above about 50%; inactive = the rest.

O=C(CCSc1ccccc1Cl)Nc1cccc([N+](=O)[O-])c1	none
CSc1cccc(NC(=S)N(CCCN2CCCC2)Cc2cccs2)c1	L major viab 99
COc1ccc([N+](=O)[O-])cc1N(CC(=O)NCCC1=CCCCC1)S(C)(=O)=O	L major viab 71
Nc1c(C(=O)OCC2CCCO2)c2nc3ccccc3nc2n1C1CCCC1 (configuration not stated)	L major viab 51 (no result: CHOP inhibitor)
COc1cccc(C(=O)N2CCN(C3CCN(Cc4ccccc4)CC3)CC2)c1OC	none (no result: Arbovirus anti, PKD1 kinase inh, L major viab)
OCCC1CN(Cc2nc(-c3ccccc3)cs2)CCN1C1CCCC1 (configuration not stated)	L major viab 84.4
Fc1cccc(Cc2noc(CN3CCC(c4ccncc4)CC3)n2)c1	L major viab 94.6 (no result: Rad51 HR inh)
CCCn1nc(C(=O)OCC(=O)Nc2cccc(OC)c2)c2ccccc2c1=O	none
Cc1ccc2cccc(OCCOCCOc3ccccc3Br)c2n1	L major viab 66.7
O=C1c2ccccc2-c2onc3ccc(NCCCn4ccnc4)c1c23	PKD1 kinase inh 94.4, L major viab 100.1
Cc1ccc(-c2nnn(CC(=O)N(c3ccccc3)C(C(=O)NC3CCCC3)c3ccco3)n2)o1 (configuration not stated)	CHOP inhibitor 94
COC(=O)c1ccc(C)c(NS(=O)(=O)c2ccc3c(c2)OCCO3)c1	L major viab 100 (no result: CHOP inhibitor)
O=C(NCc1ccc2c(c1)OCO2)C1CCCN1C(=O)Nc1cccc(F)c1 (configuration not stated)	none
c1ccc(-c2nnsc2Sc2ccccn2)cc1	none
CCCc1c(CC)c(=N)c2ccccc2n1C	L major viab 53
O=[N+]([O-])c1cc(C(F)(F)F)cc([N+](=O)[O-])c1NCCNC(=S)Nc1cccc(F)c1	none (no result: Arbovirus anti, PKD1 kinase inh, L major viab)
N#CC1=C(N)NC(SCC(=O)Nc2ccc(Br)cc2)=C(C#N)C12CCCCC2	L major viab 84, CHOP inhibitor 73
FC(F)(F)c1cccc(Cc2noc(CN3CCCC3)n2)c1	none (no result: Rad51 HR inh)
Cc1ccc(C2(c3noc(CN4CCC(c5ccncc5)CC4)n3)CCCC2)cc1	L major viab 50.9
CCc1cccc(Nc2c([N+](=O)[O-])cc(C(=O)N3CC(=O)Nc4ccccc43)cc2[N+](=O)[O-])c1	L major viab 78.5
COc1ccc(Oc2cn[nH]c2-c2ccc(O)cc2O)cc1	L major viab 57.7
O=C(c1ccc2c(c1)OCO2)[C@@H]1[C@@H]2C(=O)N(C3CCCCC3)C(=O)[C@@H]2C2c3ccccc3C=CN21 (some centres not stated)	none
CC(C)C(O)(CC#CCN1CCCC1)c1ccccc1 (configuration not stated)	L major viab 54.4
CCCNc1nc(N)nc(-c2cc(Cl)ccc2OC)n1	none
Cc1c(Cl)cccc1NC(=S)N1CCN(C(=O)C2CCCO2)CC1 (configuration not stated)	none
Cc1ccc(NC(=O)C2C3CC4OC(=O)C2C4C3)cc1Cl (configuration not stated)	none
CC(=O)CC(c1ccc([N+](=O)[O-])cc1)c1c(O)c2ccccc2oc1=O (configuration not stated)	none
COCCn1c(SCC(=O)N2CC(=O)Nc3ccccc32)nc2ccccc2c1=O	none
CCOc1ccc(NC(=O)c2ccc(F)cc2F)cc1	none (no result: Arbovirus anti, Wee1 degr inh, PKD1 kinase inh, L major viab, CHOP inhibitor)
O=C(Nc1cc(C(F)(F)F)ccc1N1CCOCC1)c1ccc(F)cc1	none
Clc1cccc(Cl)c1CNc1ccc(N2CCCC2)cc1	none
N#CC1=C(N)Oc2n[nH]c(-c3cccs3)c2C1C1C=CCCC1 (configuration not stated)	CHOP inhibitor 96
COC(=O)C1=C(C)NC2=C(C(=O)CC(C)(C)C2)C1c1cn(Cc2ccc(Br)cc2)nc1-c1ccccc1 (configuration not stated)	L major viab 99
CC(C)Nc1nc(Oc2ccc(Cl)cc2)cc(C(F)(F)F)n1	CHOP inhibitor 74
O=C1CCN=C(Nc2ccc(F)cc2)N1Cc1ccccc1	L major viab 72
CC(C)(C)c1ccccc1NC(=O)NC1CCN(Cc2c(F)cccc2Cl)CC1	none (no result: Arbovirus anti, PKD1 kinase inh, L major viab)
Cc1cccc(NC(=O)c2c(O)c3cccc4c3n(c2=O)CCC4)n1	none
Cc1ccc(C(=O)Nc2ccccc2-c2ccccc2)o1	none
Cn1c(=O)n(C)c2cc(/C=N/n3cnnc3)ccc21	none
CC1CN(CCOc2ccccc2-c2ccccc2)CC(C)O1 (configuration not stated)	none
O=C1c2cccc3cccc(c23)C(=O)N1CCN1CCN(CC(O)COc2ccc3ccccc3c2)CC1 (configuration not stated)	L major viab 81
COc1ccc(C(=O)OCC(=O)NC(=O)NC2CCCC2)c(O)c1	none
CC(=O)N1CCCc2cc(S(=O)(=O)N3CCc4ccccc4C3)ccc21	L major viab 98.5
COc1cccc(C(c2nnnn2Cc2ccccc2)N2CCN(C3CCCC3)CC2)c1OC (configuration not stated)	L major viab 98
Cn1nc(C(C)(C)C)c(NC(=O)c2cccs2)c1C(C)(C)C	none (no result: Arbovirus anti, PKD1 kinase inh, L major viab)
C=CCc1cccc(/C=N/NC(=O)C(C)Nc2cccc(C)c2)c1O (configuration not stated)	CHOP inhibitor 91
Cc1ccc(OCCOCCn2ccnc2)c(Br)c1	L major viab 92
COc1ccc(CCN(C)Cc2ccc(OC)c(OCc3ccccc3)c2)cc1OC	none
Cc1ccc(C(=O)NC(=S)Nc2ccc(CN3CCCCC3)cc2)c(C)c1	L major viab 73
CCN(CC)CCCN(Cc1cc2cc3c(cc2[nH]c1=O)OCO3)C(=S)Nc1ccc(OC)cc1	none
COc1ccc(C)cc1NC(=O)c1cc2cc3ccc(C)cc3nc2o1	none
Cc1ccc(Cn2c([N+](=O)[O-])cnc2C)cc1	none
CCc1ccc(C(C(=O)NC2CCCC2)N(C(=O)/C=C/C(=O)Nc2cc(C)on2)c2ccccc2C)cc1 (configuration not stated)	L major viab 99
CC1=NN(Cc2ccccc2)C(=O)C1C(c1ccccc1)C(C#N)C#N (configuration not stated)	none
CCS(=O)(=O)Nc1ccc(-c2cc(-c3ccccc3)c3cc(C)ccc3n2)cc1	CHOP inhibitor 86.7
COc1ccc(NS(=O)(=O)c2ccc(O)c(NC(=O)c3ccc(S(=O)(=O)N4CCCCCC4)cc3)c2)cc1	none
COc1cc(C(=O)NCCCNc2ccc([N+](=O)[O-])cc2)cc(OC)c1OC	L major viab 77
CCOC(=O)c1sc(NC(=O)CSc2n[nH]c(-c3ccccc3)n2)c(C#N)c1C	none (no result: Rad51 HR inh)
O=[N+]([O-])c1ccccc1CNC1CCCCCC1	L major viab 83
O=C(/C=C/c1ccco1)Oc1cc(Br)cc(/C=N/NC(=O)c2ccccc2O)c1	L major viab 99
O=C(NCCCN1CCCC1)c1cc2c(Cl)nc3ccccc3c2s1	L major viab 90
COc1ccccc1NC(=S)NC1CCC(CC2CCC(NC(=S)Nc3ccccc3OC)CC2)CC1 (configuration not stated)	none
Oc1oc(-c2cccc3ccccc23)nc1/C=N/c1nccs1	CHOP inhibitor 90.5
CSc1nc(NCc2ccco2)c2ccccc2n1	L major viab 70
